Active and inactive are the calls of the source. The rule behind the calls is not given here.
What was measured:
K562 [1] = experiment: Cytostatic activity against human K562 cells after 72 hrs by MTT assay; format: functional, cell-based; details: K562, 72 h
How it was run: (§1)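 IC50 is the concentration that cuts cell growth by 50%, read by quantitative metabolic MTT staining after a 3-day treatment. The resistant sublines were made by raising the concentration of the cytotoxic drug step by step. CEM-DNR-bulk (daunorubicin-selected) stably overexpresses mrp-1. K562-TAX (paclitaxel-selected) expresses only mdr-1. HCT116p53−/− carries null p53 alleles. BJ and MRC-5 are nonmalignant fibroblasts.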

HL-60 = experiment: Antiproliferative activity against human HL60 cells after 72 hrs by XTT assay; format: functional, cell-based; details: HL-60, 72 h
How it was run: (§2)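 Antiproliferative test on HL-60 promyelocytic leukemia and HeLa S3 cervical carcinoma cells growing in liquid suspension.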

[2] = system: Staphylococcus haemolyticus; experiment: Antibacterial activity against methicillin-resistant Staphylococcus haemolyticus A/16568 after 24 hrs; format: functional, organism-based
Candida tropicalis = experiment: Antifungal activity against Candida tropicalis after 48 hrs; format: functional, organism-based
Candida albicans = experiment: Antifungal activity against Candida albicans after 48 hrs; format: functional, organism-based
Pseudomonas aeruginosa [3] = experiment: Antibacterial activity against Pseudomonas aeruginosa CCM 3955 after 24 hrs; format: functional, organism-based
Hepatitis C virus [4] = experiment: Antiviral activity against Hepatitis C virus subtype 2a infected in human HuH7 cells; format: functional, organism-based, Hepacivirus hominis; details: genotype 2a, Huh-7
Staphylococcus aureus [5] = experiment: Antibacterial activity against methicillin-resistant Staphylococcus aureus MRSA 4591 after 24 hrs; format: functional, organism-based
MRC5 = experiment: Cytostatic activity against human MRC5 cells after 72 hrs by MTT assay; format: ADME, cell-based; details: MRC5, 72 h; how it was run: as §1
[6] = Cytotoxicity against human HuH7 cells infected with Hepatitis C virus subtype 1b; format: cell-based, Huh-7
Hepatitis C virus [7] = experiment: Antiviral activity against Hepatitis C virus subtype 1b infected in human HuH7 cells; format: functional, organism-based, Hepacivirus hominis; details: genotype 1b, Huh-7
Escherichia coli [8] = experiment: Antibacterial activity against Escherichia coli CCM 3954 after 24 hrs; format: functional, organism-based
HepG2 = experiment: Antiproliferative activity against human HepG2 cells after 72 hrs by XTT assay; format: functional, cell-based; details: HepG2, 72 h
Enterococcus faecalis = experiment: Antibacterial activity against Enterococcus faecalis CCM 4224 after 24 hrs; format: functional, organism-based
CCRF-CEM = experiment: Cytostatic activity against human CCRF-CEM cells after 72 hrs by MTT assay; format: functional, cell-based; how it was run: as §1
Staphylococcus aureus [9] = experiment: Antibacterial activity against Staphylococcus aureus CCM 3953 after 24 hrs; format: functional, organism-based
A549 = experiment: Cytostatic activity against human A549 cells after 72 hrs by MTT assay; format: functional, cell-based; details: A549, 72 h; how it was run: as §1
[10] = Cytotoxicity against human HuH7 cells infected with Hepatitis C virus subtype 2a; format: cell-based, Huh-7
[11] = Cytostatic activity against human CEM-DNR-bulk cells after 72 hrs by MTT assay; format: functional, cell-based; how it was run: as §1
Pseudomonas aeruginosa [12] = experiment: Antibacterial activity against multi-resistant Pseudomonas aeruginosa A/16575 after 24 hrs; format: functional, organism-based
[13] = Antiproliferative activity against human HeLaS3 cells after 72 hrs by XTT assay; format: functional, cell-based; details: HeLa S3, 72 h; how it was run: as §2
Escherichia coli [14] = experiment: Antibacterial activity against multi-resistant Escherichia coli C/16702 after 24 hrs; format: functional, organism-based
BJ = experiment: Cytostatic activity against human BJ cells after 72 hrs by MTT assay; format: ADME, cell-based; how it was run: as §1
K562 [15] = experiment: Cytostatic activity against paclitaxel-resistant human K562 cells after 72 hrs by MTT assay; format: functional, cell-based; details: K562, 72 h; how it was run: as §1
HCT-116 [16] = experiment: Cytostatic activity against p53-deficient human HCT116 cells after 72 hrs by MTT assay; format: functional, cell-based; details: HCT-116, 72 h; how it was run: as §1
Pichia kudriavzevii = experiment: Antifungal activity against Candida crusei after 48 hrs; format: functional, organism-based
Candida parapsilosis = experiment: Antifungal activity against Candida parapsilosis after 48 hrs; format: functional, organism-based
HCT-116 [17] = experiment: Cytostatic activity against human HCT116 cells after 72 hrs by MTT assay; format: functional, cell-based; details: HCT-116, 72 h; how it was run: as §1

Row | SMILES | IC50 (K562 [1]) [µM] | IC50 (HL-60) [µM] | Activity [2] | Activity (Candida tropicalis) | Activity (Candida albicans) | Activity (Pseudomonas aeruginosa [3]) | EC50 (Hepatitis C virus [4]) [µM] | Activity (Staphylococcus aureus [5]) | IC50 (MRC5) [µM] | CC50 [6] [µM] | EC50 (Hepatitis C virus [7]) [µM] | Activity (Escherichia coli [8]) | IC50 (HepG2) [µM] | Activity (Enterococcus faecalis) | IC50 (CCRF-CEM) [µM] | Activity (Staphylococcus aureus [9]) | IC50 (A549) [µM] | CC50 [10] [µM] | IC50 [11] [µM] | Activity (Pseudomonas aeruginosa [12]) | further results
1 | O=c1[nH]cnc2c1c(-c1ccccc1)cn2[C@@H]1O[C@H](CO)[C@@H](O)[C@H]1O | > 20 | > 20 | inactive | inactive | inactive | inactive | > 44 | inactive | > 100 | > 44 | > 44 | inactive | > 20 | inactive | > 100 | inactive | > 100 | > 44 | > 20 | inactive | IC50 [13]: > 20 µM; Activity (Escherichia coli [14]): inactive; IC50 (BJ): > 100 µM; IC50 (K562 [15]): > 20 µM; IC50 (HCT-116 [16]): > 20 µM; Activity (Pichia kudriavzevii): inactive; Activity (Candida parapsilosis): inactive; IC50 (HCT-116 [17]): > 100 µM
2 | Nc1nc(N)c2c(-c3ccsc3)cn([C@@H]3O[C@H](CO)[C@@H](O)[C@H]3O)c2n1 | > 20 | > 20 | inactive | inactive | inactive | inactive | > 44 | inactive | > 100 | > 44 | > 44 | inactive | > 20 | inactive | > 20 | inactive | > 100 | > 44 | > 20 | inactive | IC50 [13]: > 20 µM; Activity (Escherichia coli [14]): inactive; IC50 (BJ): > 100 µM; IC50 (K562 [15]): > 20 µM; IC50 (HCT-116 [16]): > 20 µM; Activity (Pichia kudriavzevii): inactive; Activity (Candida parapsilosis): inactive; IC50 (HCT-116 [17]): > 20 µM
3 | COc1nc(N)nc2c1c(-c1ccccc1)cn2[C@@H]1O[C@H](CO)[C@@H](O)[C@H]1O | > 20 | > 20 | inactive | inactive | inactive | inactive | > 44 | inactive | > 100 | > 44 | > 44 | inactive | > 20 | inactive | > 20 | inactive | > 20 | > 44 | > 20 | inactive | IC50 [13]: > 20 µM; Activity (Escherichia coli [14]): inactive; IC50 (BJ): > 100 µM; IC50 (K562 [15]): > 20 µM; IC50 (HCT-116 [16]): > 20 µM; Activity (Pichia kudriavzevii): inactive; Activity (Candida parapsilosis): inactive; IC50 (HCT-116 [17]): > 20 µM
4 | C#Cc1cn([C@@H]2O[C@H](CO)[C@@H](O)[C@H]2O)c2ncnc(SC)c12 | 0.03 | 0.05 | inactive | inactive | inactive | inactive | > 44 | inactive | > 100 | > 44 | 0.21 | inactive | > 15 | inactive | > 20 | inactive | 0.14 | > 44 | 0.11 | inactive | IC50 [13]: 0.11 µM; Activity (Escherichia coli [14]): inactive; IC50 (BJ): 68.6 µM; IC50 (K562 [15]): 0.07 µM; IC50 (HCT-116 [16]): 0.09 µM; Activity (Pichia kudriavzevii): inactive; Activity (Candida parapsilosis): inactive; IC50 (HCT-116 [17]): 0.03 µM
5 | Cc1ncnc2c1c(-c1ccco1)cn2[C@@H]1O[C@H](CO)[C@@H](O)[C@H]1O | 0.04 | 0.21 | inactive | inactive | inactive | inactive | 0.15 | inactive | 0.61 | 6.62 | 0.07 | inactive | 0.3 | inactive | 0.04 | inactive | 0.11 | 43.6 | 0.07 | inactive | IC50 [13]: 1.33 µM; Activity (Escherichia coli [14]): inactive; IC50 (BJ): 0.07 µM; IC50 (K562 [15]): 0.11 µM; IC50 (HCT-116 [16]): 0.04 µM; Activity (Pichia kudriavzevii): inactive; Activity (Candida parapsilosis): inactive; IC50 (HCT-116 [17]): 0.04 µM
6 | Cc1nc(N)c2c(-c3ccccc3)cn([C@@H]3O[C@H](CO)[C@@H](O)[C@H]3O)c2n1 | > 20 | > 20 | inactive | inactive | inactive | inactive | > 44 | inactive | > 100 | > 44 | > 44 | inactive | > 20 | inactive | > 20 | inactive | > 20 | > 44 | > 20 | inactive | IC50 [13]: > 20 µM; Activity (Escherichia coli [14]): inactive; IC50 (BJ): > 100 µM; IC50 (K562 [15]): > 20 µM; IC50 (HCT-116 [16]): > 20 µM; Activity (Pichia kudriavzevii): inactive; Activity (Candida parapsilosis): inactive; IC50 (HCT-116 [17]): > 100 µM
7 | CNc1ncnc2c1c(-c1ccccc1)cn2[C@@H]1O[C@H](CO)[C@@H](O)[C@H]1O | > 20 | > 20 | inactive | inactive | inactive | inactive | > 44 | inactive | > 100 | > 44 | > 44 | inactive | > 20 | inactive | > 20 | inactive | > 20 | > 44 | > 20 | inactive | IC50 [13]: > 20 µM; Activity (Escherichia coli [14]): inactive; IC50 (BJ): > 100 µM; IC50 (K562 [15]): > 20 µM; IC50 (HCT-116 [16]): > 100 µM; Activity (Pichia kudriavzevii): inactive; Activity (Candida parapsilosis): inactive; IC50 (HCT-116 [17]): > 20 µM
8 | CSc1ncnc2c1c(-c1cccs1)cn2[C@@H]1O[C@H](CO)[C@@H](O)[C@H]1O | 11.6 | 1.13 | inactive | inactive | inactive | inactive | > 44 | inactive | > 100 | > 44 | 5.42 | inactive | > 20 | inactive | > 20 | inactive | > 20 | > 44 | > 20 | inactive | IC50 [13]: 1.96 µM; Activity (Escherichia coli [14]): inactive; IC50 (BJ): 96.9 µM; IC50 (K562 [15]): > 20 µM; IC50 (HCT-116 [16]): > 20 µM; Activity (Pichia kudriavzevii): inactive; Activity (Candida parapsilosis): inactive; IC50 (HCT-116 [17]): > 20 µM
9 | Nc1nc2c(c(-c3ccco3)cn2[C@@H]2O[C@H](CO)[C@@H](O)[C@H]2O)c(=O)[nH]1 | > 20 | > 20 | inactive | inactive | inactive | inactive | > 44 | inactive | > 100 | > 44 | > 44 | inactive | > 20 | inactive | > 20 | inactive | > 20 | > 44 | > 20 | inactive | IC50 [13]: > 20 µM; Activity (Escherichia coli [14]): inactive; IC50 (BJ): > 100 µM; IC50 (K562 [15]): > 20 µM; IC50 (HCT-116 [16]): > 20 µM; Activity (Pichia kudriavzevii): inactive; Activity (Candida parapsilosis): inactive; IC50 (HCT-116 [17]): > 20 µM

— ChEMBL document CHEMBL3124843, “Synthesis, cytostatic, antimicrobial, and anti-HCV activity of 6-substituted 7-(het)aryl-7-deazapurine ribonucleosides” (J Med Chem, 2014)
